# High-throughput results: PubChem, several laboratories
# Xi reactivation – X-chromosome reactivation activator; XiGFP mouse fibroblasts, % GFP-positive cells imaging, 3 d; cells co-treated with 5-aza-dC sensitizer; scaled so ellipticine positive control = 100%; activation, % at 7.58 µM; actives 0.055% (n = 360,000); AID 743238;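 active = mean normalized replicate activation at least 10% and every replicate at or above 10%; inconclusive = only one of the two criteria met; inactive = mean below 10% and not all replicates reach 10%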;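 note: 0% = median of on-plate neutral control wells and 100% = ellipticine 6 µM median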
#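 Material: XiGFP fibroblasts, SV40-immortalized; Buffer or medium: DMEM containing 5-aza-dC; Compound dosing: single point; Times: 3 days compound exposure.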
# HGIII-sPLA2 inh – Blocks human group III sPLA2 activity | QFRET BODIPY PC-A2 liposome hydrolysis, fluorescence | inhibition, % at 12.2 µM | actives 0.56% (n = 370,000);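 active = inhibition above mean plus 3 SD of compounds lying within the high and low control bounds, cut at about 19% in these data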;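 note: 0% = median of test compound wells and 100% = no enzyme DMSO wells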
# Target sequence (Q9NZ20 whole entry, looked up): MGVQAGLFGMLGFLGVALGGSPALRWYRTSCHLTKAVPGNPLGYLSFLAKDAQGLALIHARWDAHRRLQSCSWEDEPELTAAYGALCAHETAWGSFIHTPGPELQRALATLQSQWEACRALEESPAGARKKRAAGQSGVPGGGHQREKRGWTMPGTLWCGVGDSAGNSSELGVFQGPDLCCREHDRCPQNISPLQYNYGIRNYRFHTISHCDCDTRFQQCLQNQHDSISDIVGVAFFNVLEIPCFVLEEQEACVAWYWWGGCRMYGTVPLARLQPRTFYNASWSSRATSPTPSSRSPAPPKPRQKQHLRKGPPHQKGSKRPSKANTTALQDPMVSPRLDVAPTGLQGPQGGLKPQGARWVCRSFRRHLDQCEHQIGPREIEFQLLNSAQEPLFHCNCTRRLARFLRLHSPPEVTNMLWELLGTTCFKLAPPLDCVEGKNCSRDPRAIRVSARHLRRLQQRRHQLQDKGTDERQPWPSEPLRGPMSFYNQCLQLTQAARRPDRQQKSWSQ
# SR-BI DiI-HDL act – SR-BI HDL lipid transfer activation; CHO ldlA[mSR-BI] cells, DiI-HDL uptake fluorescence, 3 h; 100 = double the neutral-control signal; activation, % at 12.5 µM; actives 0.096% (n = 320,000); AID 504775;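 active = mean replicate activation of at least 60% and every replicate at or above 60%; inconclusive = mean or all-replicate condition met, but not both; inactive = mean below 60% and not all replicates reaching 60%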;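 note: 0% = median plate neutral-control signal and 100% = twice that signal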
#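 Material: SR-BI-overexpressing, LDLR-lacking CHO cells | Dosing: Single compound concentration, delivered by pin transfer | Probe or stimulus: Labelled HDL, 10 µg/mL | Signal: Bottom-read cell fluorescence after medium removal, ex 550/em 595 nm | Schedule: 3 h, 37 °C | Evaluation: HDL uptake via cellular fluorescence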
# SR-BI DiI inh – inhibitors of mouse SR-BI mediated HDL lipid uptake; Q61009; ldlA[mSR-BI] CHO cells, DiI-HDL uptake fluorescence, 3 h; inhibition, % at 12.5 µM; actives 0.96% (n = 320,000);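 active = mean replicate inhibition of at least 70% and a set share of replicates each scoring 70 or more; inconclusive = meets just one of the two criteria; inactive = fails both criteria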;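 note: 0% = median of neutral control wells and 100% = median of positive control wells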
# NSD2 HMT inh – blocks human histone methyltransferase NSD2; O96028; NSD2 peptide methylation, AlphaScreen, 120 min; inhibition, % at 12.5 µM; actives 0.54% (n = 310,000); in the data active = inhibition above about 50%
# ARNT-TACC3 inh – ARNT/TACC3 interaction disruption; actives 0.66% (n = 390,000); AlphaScreen His-ARNT PAS-B/GST-TACC3 binding, luminescence; TACC3 fragment carries E629A point mutation; inhibition, % at 9.99 µM; AID 623870; Q9Y6A5;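 active = mean inhibition of replicates at least 50% and at least half of replicates each reaching 50%; inconclusive = half or more replicates reach 50% but mean below 50%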;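 note: 0% = complete ARNT plus TACC3 wells and 100% = ARNT alone without TACC3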
# DiI quench – counter-screen for SR-BI lipid transfer inhibitors: DiI fluorescence quenchers. shares compounds with SR-BI DiI inh. cell-free DiI-HDL fluorescence quenching, 30 min. AC50, µM (titrated, usually from 35 µM), for inactives: at the highest dose activity change, negative = quenching. actives 20% (n = 470);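 active = quenching, a falling signal, with AC50 below a set limit tied to the top valid dose, actives reach about 32 µM in these data; inconclusive = no clear call, values can overlap the other calls; inactive = rising signal, and the rest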
# The depositor's hits bear a star; ? = inconclusive; / = no result given. Hits are enriched below; roughly 2% of the tested compounds scored in any of these assays.
SMILES,Xi reactivation,HGIII-sPLA2 inh,SR-BI DiI-HDL act,SR-BI DiI inh,NSD2 HMT inh,ARNT-TACC3 inh,DiI quench
C=CCOC(=O)c1[nH]c2c(c1C)C(=O)CC(c1cc(OC)c(OC)c(OC)c1)C2 (configuration not stated),/,/,-72,72*,/,-6,-1%
CC(CCn1cccn1)NC(=O)CCc1nnc(C2CCCCC2)o1 (configuration not stated),0,-1,26,-26,-4,2,/
CCOc1ccccc1COC(=O)c1cccc(-n2cnnn2)c1,/,-13,-72,72*,-3,-2,1%
O=C(NCc1ccccc1Cl)C1CCN(C(=O)c2sccc2-n2cccc2)CC1,0,-1,-73,?,/,-3,-1%
Cc1ccc(C(=O)COc2cc(O)c3c(=O)cc(-c4ccccc4)oc3c2)cc1,0,1,-78,78*,-4,/,-4%
C[C@@H]1COC(=O)[C@H](NC(=O)OCC2c3ccccc3-c3ccccc32)C/C=C\C[C@@H](CC(=O)N[C@H](CO)Cc2ccccc2)C(=O)N1,0,-22,-81,81*,/,10,-9%
COC(=O)[C@H]1C[C@H](OC(=O)NCc2ccccc2F)[C@@]2(O)CN(S(=O)(=O)c3ccc(C)cc3)CC2[C@H]1C(=O)OC (some centres not stated),0,-15,/,/,/,/,/
CC(=O)N(C)C[C@@H]1Oc2ncc(-c3ccc(C)cc3)cc2C(=O)N([C@H](C)CO)C[C@H]1C,-1,/,/,/,/,-7,/
Cc1cccc(Oc2ccc(S(=O)(=O)N3CCCCC3)cc2NC(=O)C2=COCCO2)c1,0,-16,35,-35,/,/,/
Cc1ccc2oc(-c3cccc(NC(=O)c4cc(-n5cnnc5)ccc4Cl)c3)nc2c1,/,-3,-76,76*,0,-3,15%
CCCCC(c1nnnn1CC1CCCO1)N1CCN(c2cc(Cl)ccc2C)CC1 (configuration not stated),/,0,-82,82*,/,-4,5%
CC[C@]12c3[nH]c4cc(-c5ccco5)ccc4c3CCN1C(=O)[C@@H](CC(=O)NCc1ccc(OC)c(OC)c1)C[C@@H]2C(=O)N1CCN(C(=O)c2ccco2)CC1,0,-16,-75,75*,/,6,-13%
CCC(C)NC(=O)Cn1cc(S(=O)(=O)N2CCN(c3ccccc3F)CC2)c2ccccc2c1=O (configuration not stated),0,3,-87,87*,0,-5,4%
Cn1nc(C(=O)NCc2cccnc2)c2ccccc2c1=O,/,8,21,-21,-1,2,/
CC[C@H](C)[C@H](NC(=O)c1ccc(Cl)cc1)C(=O)OCC(=O)c1ccc2c(c1)NC(=O)CO2,/,-10,-86,86*,-4,2,2%
COc1ccc(OC)c(CCNC(=O)c2ccc3c(c2)N(Cc2ccccc2)CCS3)c1,0,-5,-76,76*,3,-3,-4%
COC(=O)c1[nH]c2c(c1C)C(=O)CC(c1cccs1)C2 (configuration not stated),/,3,-82,82*,0,-12,-6%
COC(=O)c1cnc(Oc2ccc(NC(=O)NC(=O)c3c(OC)cccc3OC)cc2)cc1C(F)(F)F,0,2,-71,?,-2,-10,1%
Cc1ccc(CNC(=O)CCC2CCCN(C(=O)CCC(F)(F)F)C2)o1 (configuration not stated),0,5,18,-18,-4,4,/
Cc1ccccc1C(=O)Nc1cc(NC(=O)c2ccccc2C)cc(C(=O)O)c1,0,0,11,-11,2,0,-3%
CCOc1ccc(NC(=O)CN2CCN(CC(=O)Nc3ccc(Cl)c(C(F)(F)F)c3)CC2)cc1,/,-40,-37,37,4,5,1%
COCCOC(=O)c1[nH]c2c(c1C)C(=O)CC(c1ccco1)C2 (configuration not stated),0,-4,-72,?,/,-5,-2%
Cc1ccccc1C(=O)NC1CC2CCCC(C1)N2C(=O)Nc1ccccc1 (configuration not stated),0,2,15,-15,-5,1,-3%
CC1CCc2c(sc(Nc3nc4c(F)cccc4s3)c2C(N)=O)C1 (configuration not stated),0,-1,-80,80*,-2,-4,3.3µM*
O=C(CSc1ccc(-c2cccnc2)nn1)N1CCCCCC1,0,-2,/,/,3,-2,/
SMILES,Xi reactivation,HGIII-sPLA2 inh,SR-BI DiI-HDL act,SR-BI DiI inh,NSD2 HMT inh,ARNT-TACC3 inh,DiI quench
CCOC(=O)C1CCCN(S(=O)(=O)NC[C@H]2O[C@@H](n3cnc4c(N)ncnc43)[C@H](O)[C@@H]2O)C1 (some centres not stated),1,-3,-81,81*,/,4,3%
C[C@@H]1CN([C@H](C)CO)C(=O)c2cc(NS(=O)(=O)c3ccccc3)ccc2O[C@@H](C)CCCCO[C@@H]1CN(C)C(=O)CCCN(C)C,0,/,/,/,/,-15,/
CCOC(=O)N1CCN(CCC(=O)Nc2ccc(C)c(Br)c2)CC1,/,-12,-7,7,2,-1,/
CC(C)OC(=O)c1cccc(C(=O)Nc2cccc(NC(=O)c3cccc(C(=O)OC(C)C)n3)n2)n1,0,12,-72,72*,6,/,-4%
CCOc1ccc(NC(=O)Nc2ccc3nsnc3c2)cc1,0,-6,-18,18,-2,-7,/
CCOc1ccc(NS(=O)(=O)c2ccc(C(=O)NNC(=O)c3ccccc3O)cc2)cc1,0,-5,-127,127*,1,18,0.61µM*
Cc1ccc(S(=O)(=O)N2CCC(C(=O)NNC(=O)c3cccnc3)CC2)cc1,0,-3,4,-4,0,-16,-1%
Clc1ccc2nc(N3CCCCC3)sc2c1,0,0,-1,1,-4,-5,/
COc1ccc([C@H]2CC(=O)C=C(c3cccc4c3sc3ccccc34)C2)cc1OC,0,1,-96,96*,/,0,3%
CC1(c2ccccc2)NC(=O)N(CC(=O)NNC(=O)c2ccccc2)C1=O (configuration not stated),1,-5,10,-10,-2,/,/
CC(C)[C@H](NC(=O)c1cccc(CN(Cc2ccccc2)C(=O)c2ccccc2)c1)C(=O)O,0,-4,-2,2,-1,5,/
COCCNC(=O)c1ccc(CS(=O)(=O)c2cccc(C(F)(F)F)c2)o1,0,-8,-75,75*,3,-14,9%
NS(=O)(=O)c1ccc(N/N=C2/CCCCC2C2CCCCC2)c([N+](=O)[O-])c1 (configuration not stated),0,-9,-47,47,19,8,/
O=C(NC1CCCCC1)C(c1ccc2ncccc2c1)N(Cc1ccco1)C(=O)c1ccc2c(c1)OCCO2 (configuration not stated),/,2,14,-14,/,6,-2%
Cc1c(C(=O)CN2CCCC(C)(C)C2)c2ccccc2n1C,0,-4,-76,76*,1,2,-1%
O=C(c1ccc(S(=O)(=O)NCc2ccco2)cc1)N1CCN(Cc2ccccc2)CC1,0,-14,-65,65,-1,-3,0%
